Results taken from ChEMBL document CHEMBL2311265, “5'-Phosphate and 5'-phosphonate ester derivatives of (N)-methanocarba adenosine with in vivo cardioprotective activity” (J Med Chem, 2013).
In brackets after ≈: the same amount, converted by molar mass. Activity calls are given as the source filed them. No cut-off for these calls is given here.

Tests used:
Mus musculus [1] = assay: Cardioprotective activity in BL6 mouse LAD ligation ischemic heart failure model assessed as fractional shortening at 10 uM, sc administered as infusion at 24 hrs post LAD ligation for 28 days by echocardiography (reference value: 17.33 +/- 1.36%); assay type: functional
[2] = Aqueous solubility of the compound after 1 hr; assay type: physicochemical; settings: buffer
Procedure, shortened: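 Excess solid stirred in water, supernatant removed and lyophilized; solubility calculated from the mass of solid recovered.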

Mus musculus [3] = assay: Ex-vivo cardioprotective activity in BL6 mouse LAD ligation ischemic heart failure model assessed as change in infarct size at 10 uM, sc administered as infusion at 24 hrs post LAD ligation for 28 days relative to control; assay type: functional, organism-based
Procedure, shortened: (§1)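 Permanent LAD ligation in 12-week-old WT BL6 mice under intraperitoneal ketamine (100 mg/kg) and xylazine (10 mg/kg). Starting within 24 h, agents in PBS pH 7.4 at 10 µM were infused by mini-osmotic pump at 6 µL per d for 28 d. Controls were vehicle-infused WT mice and cardiac P2X4R-overexpressing transgenic mice. Infarct size was taken after heart-function measurement, from formalin-fixed, paraffin 4-µm Masson's trichrome sections, as infarct length over endocardial plus epicardial circumference. One-way ANOVA with Newman-Keuls test.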

Mus musculus [4] = assay: Cardioprotective activity in BL6 mouse LAD ligation ischemic heart failure model assessed as change in infarct size at 10 uM, sc administered as infusion at 24 hrs post-LAD ligation for 1 month relative to control; assay type: functional, organism-based; procedure, shortened: as §1
Mus musculus [5] = assay: Ex-vivo cardioprotective activity in BL6 mouse LAD ligation ischemic heart failure model assessed as left ventricular rate of pressure change in isolated heart at 10 uM, sc administered as infusion at 24 hrs post LAD ligation for 28 days (reference value: 6156 +/- 356 mmHg/s); assay type: functional
Procedure, shortened: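 LAD-ligated BL6 mice were infused via mini-osmotic pump with 10 µM in PBS pH 7.4 at 6 µL per day for 28 days. Isolated working hearts then ejected buffered perfusate against a constant 56 mmHg hydrostatic afterload, and LV +dP/dt was recorded. Mean ± SEM against vehicle-infused controls; one-way ANOVA with Newman-Keuls.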

Mus musculus [6] = organism: Mus musculus; assay: Agonist activity at P2XR receptor in wild type BL6 mouse cardiac ventricular myocytes assessed as increase in contraction shortening
Procedure, shortened: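 Adult wild-type murine cardiac ventricular myocytes; contraction shortening recorded at basal control, during drug exposure and after washout. Data are mean ± standard error (13 or 8 myocytes per agent).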

Mus musculus [7] = assay: Cardioprotective activity in mouse overexpressing clasequestrin assessed as LV posterior wall thickness at 10 uM, sc administered as infusion for 2 weeks (reference value: 0.45 +/- 0.007 mm); assay type: functional
Mus musculus [8] = assay: Cardioprotective activity in mouse overexpressing clasequestrin assessed as LV septal wall thickness at 10 uM, sc administered as infusion for 2 weeks (reference value: 0.45 +/- 0.007 mm); assay type: functional
Mus musculus [9] = assay: Cardioprotective activity in mouse overexpressing clasequestrin assessed as increase in fractional shortening at 10 uM, sc administered as infusion for 2 weeks relative to control; assay type: functional, organism-based
Mus musculus [10] = assay: Cardioprotective activity in mouse overexpressing clasequestrin assessed as prevention of LV wall thinning at 10 uM, sc administered as infusion for 2 weeks; assay type: functional, organism-based
Procedure, shortened: (§2)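 CSQ-overexpressing mice with heart failure, 2-week infusion (n=5). Outcome is LV septal and posterior wall thickness versus normal-saline-infused CSQ mice. Values are mean ± standard error.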

Liver microsomes = assay: Metabolic stability of the compound in rat liver microsomes by HPLC analysis; assay type: ADME, Microsome
Procedure, shortened: (§3)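 Incubation with mouse or rat liver microsomes at 37°C for 24 h, and checked for hydrolysis.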

Liver = assay: Metabolic stability of the compound in mouse liver microsomes by HPLC analysis; assay type: ADME, Microsome; procedure, shortened: as §3
[11] = Chemical stability of the compound in aqueous medium at pH 11 at 50 degC after 24 hrs by HPLC analysis; assay type: physicochemical; settings: buffer, pH 11, 24 h
Procedure, shortened: (§4)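 Incubation for 24 h in aqueous medium at pH 1 or pH 11, 50°C, and checked for hydrolysis.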

Mus musculus [12] = assay: Cardioprotective activity in mouse overexpressing clasequestrin assessed as increase in LV posterior wall thickness during systole at 10 uM, sc administered as infusion for 2 weeks relative to control; assay type: functional, organism-based; procedure, shortened: as §2
Plasma = assay: Metabolic stability of the compound in rat plasma at 1.09 mM by HPLC analysis; assay type: ADME, cell-free; settings: 1090 µM
Procedure, shortened: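 Incubation with rat plasma at 37°C for 24 h, and checked for hydrolysis.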

Mus musculus [13] = assay: Cardioprotective activity in mouse overexpressing clasequestrin assessed as increase in LV septal wall thickness during systole at 10 uM, sc administered as infusion for 2 weeks relative to control; assay type: functional, organism-based; procedure, shortened: as §2
Mus musculus [14] = assay: Cardioprotective activity in mouse overexpressing clasequestrin assessed as increase in LV posterior wall thickness during diastole at 10 uM, sc administered as infusion for 2 weeks relative to control; assay type: functional, organism-based; procedure, shortened: as §2
[15] = Chemical stability of the compound in aqueous medium at pH 1 at 50 degC after 24 hrs by HPLC analysis; assay type: physicochemical; settings: buffer, pH 1, 24 h; procedure, shortened: as §4
Mus musculus [16] = assay: Cardioprotective activity in mouse overexpressing clasequestrin assessed as increase in fractional shortening at 3.3 uM, sc administered as infusion for 2 weeks relative to control; assay type: functional, organism-based

Row | Compound | Activity (Mus musculus [1]) [%] | Activity (Mus musculus [3]) | Activity (Mus musculus [4]) | Activity (Mus musculus [5]) [mmHg/s] | other results
1 | [2H]C([2H])(OP(=O)(OCC)OCC)[C@@]12C[C@@H]1[C@@H](n1cnc3c(N)nc(Cl)nc31)[C@H](O)[C@@H]2O | 21.48 | – | – | – | –
2 | CCOP(=O)(C[C@@]12C[C@@H]1[C@@H](n1cnc3c(N)nc(Cl)nc31)[C@H](O)[C@@H]2O)OCC | – | inactive | inactive | 5946 | solubility [2]: 60 mM (≈ 25.9 mg/mL)
3 | Nc1nc(Cl)nc2c1ncn2[C@@H]1C2CC2(COP(=O)(O)O)[C@@H](O)[C@H]1O (single isomer, unassigned) | 22.14 | inactive | inactive | 6508 | Activity (Mus musculus [6]): Active
4 | CCOP(=O)(C[C@@]12C[C@@H]1[C@@H](n1cnc3c(N)nc(I)nc31)[C@H](O)[C@@H]2O)OCC | 23.05 | – | inactive | – | –
5 | Nc1nc(Cl)nc2c1ncn2[C@H]1[C@H](O)[C@H](O)[C@]2(CSP(=O)(O)O)C[C@H]12 | – | inactive | inactive | 6553 | Activity (Mus musculus [7]): 0.493 mm; Activity (Mus musculus [8]): 0.492 mm
6 | Nc1nc(Cl)nc2c1ncn2[C@H]1[C@H](O)[C@H](O)[C@]2(COP(=O)(O)O)C[C@H]12 | – | – | – | – | Activity (Mus musculus [4]; tested as the 2H-labelled form): inactive
7 | CC(C)(C)OP(=O)(OC[C@@]12C[C@@H]1[C@@H](n1cnc3c(N)nc(Cl)nc31)[C@H](O)[C@@H]2O)OC(C)(C)C | 24.07 | inactive | inactive | 6681 | –
8 | CCOP(=S)(OCC)SC[C@@]12C[C@@H]1[C@@H](n1cnc3c(N)nc(Cl)nc31)[C@H](O)[C@@H]2O | 24.76 | – | inactive | – | –
9 | CCOP(=O)(OCC)OC[C@@]12C[C@@H]1[C@@H](n1cnc3c(N)nc(Cl)nc31)[C@H](O)[C@@H]2O | 24.71 | inactive | inactive | 6711 | Activity (Mus musculus [4]; tested as the 2H-labelled form): inactive
10 | CC(C)OP(=O)(OC[C@@]12C[C@@H]1[C@@H](n1cnc3c(N)nc(Cl)nc31)[C@H](O)[C@@H]2O)OC(C)C | 25.77 | – | inactive | – | –
11 | Nc1nc(I)nc2c1ncn2[C@H]1[C@H](O)[C@H](O)[C@]2(CP(=O)(O)O)C[C@H]12 | – | inactive | inactive | 6581 | Activity (Mus musculus [9]): inactive; Activity (Mus musculus [10]): inactive
12 | CCOP(=O)(OCC)SC[C@@]12C[C@@H]1[C@@H](n1cnc3c(N)nc(Cl)nc31)[C@H](O)[C@@H]2O | 24.31 | – | inactive | – | –
13 | CC(C)OP(=O)(CC[C@@]12C[C@@H]1[C@@H](n1cnc3c(N)nc(Cl)nc31)[C@H](O)[C@@H]2O)OC(C)C | – | – | – | – | Stability (Liver microsomes): Stable; Stability (Liver): Stable; Stability [11]: Stable; Activity (Mus musculus [12]): Active; solubility [2]: 7.25 mM (≈ 3.44 mg/mL); Stability (Plasma): Stable; Activity (Mus musculus [13]): Active; Activity (Mus musculus [14]): Active; Stability [15]: Stable
14 | Nc1nc(Cl)nc2c1ncn2[C@H]1[C@H](O)[C@H](O)[C@]2(CCP(=O)(O)O)C[C@H]12 | – | – | – | – | Activity (Mus musculus [9]): Active; Activity (Mus musculus [16]): Active; Activity (Mus musculus [6]): Active
15 | CCOP(=S)(OCC)OC[C@@]12C[C@@H]1[C@@H](n1cnc3c(N)nc(Cl)nc31)[C@H](O)[C@@H]2O | – | – | inactive | – | –
16 | [2H]C([2H])(OP(=O)(O)O)[C@@]12C[C@@H]1[C@@H](n1cnc3c(N)nc(Cl)nc31)[C@H](O)[C@@H]2O | 23.06 | – | – | – | –
